Laboratory results from ChEMBL document CHEMBL4689842, “EUbOPEN Chemogenomics Library wave 1” (2021).
Several values for one entry are separate records, joined by “and”; a condition that tells them apart may be missing. Equal values may be shown once.

Tested on: Fibroblast
Test: Multiplex assay against human fibroblast
Format: toxicity, cell-based
Summary of the method: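 Phenotypes for tubulin, mitochondrial mass and membrane permeability are expressed as per cents of healthy-nucleus cells. Cells were stained live at seeding with Hoechst33342, BioTracker Green Microtubule Cytoskeleton Dye, MitoTracker Red and Annexin V Alexa Fluor 680, then imaged after compound addition on a CQ1 microscope at 37°C and 5% CO2. Machine-learning gating in CellPathfinder separated Hoechst high-intensity objects from normal cells, divided normal cells by nuclear state (healthy, pyknosed, fragmented) and divided pyknosed cells into mitotic or apoptotic.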

[1] = 12 h, 1 µM, compound concentration 1 uM, replicate 1
[2] = 12 h, 1 µM, compound concentration 1 uM, replicate 2
[3] = 12 h, 10 µM, compound concentration 10 uM, replicate 1
[4] = 12 h, 10 µM, compound concentration 10 uM, replicate 2
[5] = 24 h, 1 µM, compound concentration 1 uM, replicate 1
[6] = 24 h, 1 µM, compound concentration 1 uM, replicate 2
[7] = 24 h, 10 µM, compound concentration 10 uM, replicate 1
[8] = 24 h, 10 µM, compound concentration 10 uM, replicate 2
[9] = 48 h, 10 µM, compound concentration 10 uM, replicate 1
[10] = 48 h, 10 µM, compound concentration 10 uM, replicate 2

## Cl.O=C(c1ccc(Nc2nccc(-c3cc4ccccc4s3)n2)cc1)N1CCC(N2CCCC2)CC1
[1]
  Population Apoptotic (%): 84%
  Population Fragmented Nuclei (%): 42%
  Population Healthy Nuclei (%): 48%
  Population Hoechst High Intensity Objects (%): 21%
  Population Membrane Permeable-Phenotype (%): 4%
  Population Mitochondria Different-Phenotype (%): 10%
  Population Mitotic Cells (%): 15%
  Population Normal (%): 78%
  Population Pyknosed Nuclei (%): 9%
  Population Tubulin-Different-Phenotype (%): 14%
  Total Cell Count: 260
[2]
  Population Apoptotic (%): 55%
  Population Fragmented Nuclei (%): 53%
  Population Healthy Nuclei (%): 32%
  Population Hoechst High Intensity Objects (%): 36%
  Population Membrane Permeable-Phenotype (%): 0%
  Population Mitochondria Different-Phenotype (%): 9%
  Population Mitotic Cells (%): 44%
  Population Normal (%): 63%
  Population Pyknosed Nuclei (%): 13%
  Total Cell Count: 102
[3]
  Population Apoptotic (%): 73% and 44%
  Population Fragmented Nuclei (%): 31% and 33%
  Population Healthy Nuclei (%): 16% and 12%
  Population Hoechst High Intensity Objects (%): 19% and 12%
  Population Mitochondria Different-Phenotype (%): 26% and 36%
  Population Mitotic Cells (%): 26% and 55%
  Population Normal (%): 80% and 87%
  Population Pyknosed Nuclei (%): 52% and 53%
  Population Tubulin-Different-Phenotype (%): 66% and 53%
  Total Cell Count: 115 and 265
[4]
  Population Apoptotic (%): 93% and 82%
  Population Fragmented Nuclei (%): 35% and 54%
  Population Healthy Nuclei (%): 7% and 10%
  Population Hoechst High Intensity Objects (%): 21% and 38%
  Population Membrane Permeable-Phenotype (%): 50% and 42%
  Population Mitochondria Different-Phenotype (%): 100% and 57%
  Population Mitotic Cells (%): 6% and 17%
  Population Normal (%): 78% and 61%
  Population Pyknosed Nuclei (%): 57% and 34%
  Population Tubulin-Different-Phenotype (%): 100% and 57%
  Total Cell Count: 73 and 108
[5]
  Population Apoptotic (%): 76%
  Population Fragmented Nuclei (%): 44%
  Population Healthy Nuclei (%): 47%
  Population Hoechst High Intensity Objects (%): 23%
  Population Membrane Permeable-Phenotype (%): 4%
  Population Mitochondria Different-Phenotype (%): 3%
  Population Mitotic Cells (%): 23%
  Population Normal (%): 76%
  Population Pyknosed Nuclei (%): 8%
  Population Tubulin-Different-Phenotype (%): 10%
  Total Cell Count: 340
[6]
  Population Apoptotic (%): 0%
  Population Fragmented Nuclei (%): 60%
  Population Healthy Nuclei (%): 34%
  Population Hoechst High Intensity Objects (%): 32%
  Population Membrane Permeable-Phenotype (%): 8%
  Population Mitochondria Different-Phenotype (%): 20%
  Population Mitotic Cells (%): 100%
  Population Normal (%): 67%
  Population Pyknosed Nuclei (%): 5%
  Population Tubulin-Different-Phenotype (%): 32%
  Total Cell Count: 108
[7]
  Population Apoptotic (%): 71%
  Population Fragmented Nuclei (%): 43% and 48%
  Population Hoechst High Intensity Objects (%): 16% and 20%
  Population Membrane Permeable-Phenotype (%): 33% and 14%
  Population Mitochondria Different-Phenotype (%): 22% and 14%
  Population Mitotic Cells (%): 28%
  Population Normal (%): 83% and 79%
  Population Pyknosed Nuclei (%): 46% and 48%
  Population Tubulin-Different-Phenotype (%): 66% and 71%
  Total Cell Count: 112 and 297
[8]
  Population Apoptotic (%): 88% and 100%
  Population Fragmented Nuclei (%): 66% and 26%
  Population Hoechst High Intensity Objects (%): 45% and 31%
  Population Membrane Permeable-Phenotype (%): 50% and 100%
  Population Mitotic Cells (%): 11% and 0%
  Population Normal (%): 54% and 68%
  Population Pyknosed Nuclei (%): 29% and 58%
  Population Tubulin-Different-Phenotype (%): 50% and 87%
  Total Cell Count: 105 and 76
[9]
  Population Apoptotic (%): 91%
  Population Fragmented Nuclei (%): 55%
  Population Healthy Nuclei (%): 24%
  Population Hoechst High Intensity Objects (%): 49%
  Population Membrane Permeable-Phenotype (%): 33%
  Population Mitochondria Different-Phenotype (%): 33%
  Population Mitotic Cells (%): 8%
  Population Normal (%): 50%
  Population Pyknosed Nuclei (%): 19%
  Population Tubulin-Different-Phenotype (%): 66%
  Total Cell Count: 120
[10]
  Population Apoptotic (%): 50%
  Population Fragmented Nuclei (%): 78%
  Population Healthy Nuclei (%): 17%
  Population Hoechst High Intensity Objects (%): 50%
  Population Membrane Permeable-Phenotype (%): 62%
  Population Mitochondria Different-Phenotype (%): 12%
  Population Mitotic Cells (%): 50%
  Population Normal (%): 49%
  Population Pyknosed Nuclei (%): 4%
  Population Tubulin-Different-Phenotype (%): 62%
  Total Cell Count: 93
